Measurements published in ChEMBL document CHEMBL1154396, “1-(5-Carboxyindol-1-yl)propan-2-ones as inhibitors of human cytosolic phospholipase A2alpha: synthesis and properties of bioisosteric benzimidazole, benzotriazole and indazole analogues” (Bioorg Med Chem Lett, 2009).
pIC50: −log10 of the molar value. Values after ≈ are worked out from the molar mass of the structure shown.

What was measured:
[1] = target: T1, Cytosolic phospholipase A2 (Homo sapiens, UniProt P47712); assay: Inhibition of cPLA2 in human platelets assessed as arachidonic acid release
T1 sequence (P47712 whole entry): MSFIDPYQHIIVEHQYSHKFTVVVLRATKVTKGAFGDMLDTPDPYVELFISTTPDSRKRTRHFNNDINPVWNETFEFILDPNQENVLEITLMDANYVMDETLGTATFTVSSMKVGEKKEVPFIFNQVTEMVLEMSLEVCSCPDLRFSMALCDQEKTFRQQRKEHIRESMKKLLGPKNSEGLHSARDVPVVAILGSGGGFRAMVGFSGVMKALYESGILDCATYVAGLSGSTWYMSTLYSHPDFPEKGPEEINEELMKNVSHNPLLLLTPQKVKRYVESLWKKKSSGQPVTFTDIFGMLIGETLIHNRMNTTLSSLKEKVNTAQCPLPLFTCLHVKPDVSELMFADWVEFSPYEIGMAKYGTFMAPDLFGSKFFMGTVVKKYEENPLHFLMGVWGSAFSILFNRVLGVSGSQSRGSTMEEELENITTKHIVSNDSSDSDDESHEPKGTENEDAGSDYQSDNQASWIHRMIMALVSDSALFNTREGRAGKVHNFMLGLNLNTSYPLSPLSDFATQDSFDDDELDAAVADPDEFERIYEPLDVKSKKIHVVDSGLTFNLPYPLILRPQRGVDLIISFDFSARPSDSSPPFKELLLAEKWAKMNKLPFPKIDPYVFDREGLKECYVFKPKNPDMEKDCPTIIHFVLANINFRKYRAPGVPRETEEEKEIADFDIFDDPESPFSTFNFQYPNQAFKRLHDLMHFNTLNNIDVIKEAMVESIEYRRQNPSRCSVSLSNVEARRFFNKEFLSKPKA
Summary of the method: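 cPLA2α purified from human platelets; substrate covesicles of 1-stearoyl-2-arachidonoyl-sn-glycero-3-phosphocholine (SAPC) with 1,2-dioleoyl-sn-glycerol (DOG). Arachidonic acid released from SAPC after 60 min incubation quantified by reversed-phase HPLC, UV 200 nm; inhibition from release with vs without compound. IC50 values are means of at least two independent determinations.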

Liver microsomes = assay: Metabolic stability in rat liver microsomes; format: ADME, Microsome
Summary of the method: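 Rat liver microsomes incubated aerobically with test compound, with and without NADPH, stopped after 30 min. Parent remaining in the NADPH incubation quantified by reversed-phase HPLC with UV detection against the NADPH-free reference incubation and given as percent remaining. Main metabolite structure confirmed by LC/MS. Mean of at least two independent determinations.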

[2] = Thermodynamic solubility in sodium phosphate buffer at pH 7.4; format: physicochemical
Summary of the method: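 Thermodynamic method: solid compound suspended in sodium phosphate buffer pH 7.4, sonicated 10 min, then shaken 20 h at room temperature. Undissolved material removed by centrifugation, and dissolved concentration in the aqueous phase measured by HPLC.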

Structure (SMILES)	pIC50 [1]	Stability (Liver microsomes) [%]	solubility thermodynamic [2] [µg/mL]
CCCCCCCCc1ccc(OCC(=O)Cn2cnc3cc(C(=O)O)ccc32)cc1	6.82	49	22 (≈ 52.1 µM)
CCCCCCCCc1ccc(OCC(=O)Cn2cnc3ccc(C(=O)O)cc32)cc1	7.07	40	7 (≈ 16.6 µM)
CCCCCCCCc1ccc(OCC(=O)Cn2ncc3ccc(C(=O)O)cc32)cc1	7.59	36	5 (≈ 11.8 µM)
CCCCCCCCc1ccc(OCC(=O)Cn2ncc3cc(C(=O)O)ccc32)cc1	8.30	64	< 1
CCCCCCCCc1ccc(OCC(=O)Cn2nnc3cc(C(=O)O)ccc32)cc1	7.59	43	< 1
CCCCCCCCc1ccc(OCC(=O)Cn2nnc3ccc(C(=O)O)cc32)cc1	7.80	44	2 (≈ 4.72 µM)
CCCCCCCCc1ccc(OCC(=O)Cn2ccc3ccc(C(=O)O)cc32)cc1		39	< 1
